# According to ChEMBL document CHEMBL5608187, “Discovery of pyridoquinoxaline-based new P-gp inhibitors as coadjutant against Multi Drug Resistance in cancer” (Eur J Med Chem, 2024):
# Activity calls are given as the source filed them. No cut-off for these calls is given here.
# Assays:
# MeWo [1] = test: Cytotoxicity against human MeWo cells assessed as inhibition of cell growth at 4 uM incubated for 72 hrs by SiR-DNA/CellTox Green Dye based fluorescence analysis; format: toxicity
# How it was run: (§1)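 Single-agent control at 4 µM, no anticancer drug. 500 cells/well with SiR-DNA and CellTox Green; imaged at addition and 72 h. Live count = total nuclei minus dead cells, expressed as percent growth. Three technical replicates.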
# [2] = molecular target: T1, ATP-dependent translocase ABCB1 (Homo sapiens, UniProt P08183); test: Inhibition of P-gp in human HCT-15 cells assessed as increase in green fluorescence intensity at 1 to 10 uM incubated for 15 mins followed by incubation with EFFLUX-ID Green Detection Reagent and Hoeschst-33342 dye and measured after 30 mins by fluorescence analysis; format: cell-based; conditions: hct-15, 0.25 h, dose 1-10 µM
# How it was run: (§2)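 5000 cells/well in phenol-red-free medium plated 24 h before; compounds 0.1, 1, 10 µM for 15 min, then EFLUXX-ID Green reagent (1:200) plus Hoechst-33342 1 µg/mL, 30 min 37 °C. Widefield imaging; median green intensity from 250 cells per well normalized to untreated wells. Mean ± SD of three wells; one-tailed t-test.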
# [3] = Cytotoxicity against human HGC-27 cells assessed as inhibition of cell growth at 4 uM incubated for 72 hrs by SiR-DNA/CellTox Green Dye based fluorescence analysis relative to control; format: toxicity; how it was run: as §1
# A498 = test: Coadjutant activity against multidrug resistance in human A498 cells assessed as potentiation of etoposide-induced cell growth inhibition at 4 uM incubated for 72 hrs in presence of 0.04 to 40 uM etoposide by SiR-DNA/CellTox Green Dye based fluorescence analysis; format: functional
# How it was run: (§3)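 Growth by live-cell imaging: 500 cells/well plated with SiR-DNA and CellTox Green dye; serial dilutions in phenol-red-free complete medium added next day. Imaged at addition and at 72 h. Live cells = SiR-DNA nuclei minus CellTox-positive dead cells; percentage growth calculated. Three technical replicates; two-tailed t-test. Inhibitor paired with anticancer drug at fixed or scaled levels.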
# U-87 MG [4] = test: Coadjutant activity against multidrug resistance in human U-87 MG cells assessed as potentiation of vincristine-induced cell growth inhibition at 0.25 to 4 uM incubated for 72 hrs in presence of 0.2 uM vincristine by SiR-DNA/CellTox Green Dye based fluorescence analysis; format: functional; conditions: U-87MG ATCC, dose 0.25-4 µM; how it was run: as §3
# HT-29 [5] = test: Coadjutant activity against multidrug resistance in human HT-29 cells assessed as potentiation of cisplatin-induced cell growth inhibition at 0.25 to 4 uM incubated for 72 hrs in presence of 0.25 uM cisplatin by SiR-DNA/CellTox Green Dye based fluorescence analysis; format: functional; conditions: dose 0.25-4 µM
# How it was run: (§4)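 Cisplatin co-treatment, 72 h imaging growth assay (SiR-DNA nuclei minus CellTox Green dead cells, 500 cells/well, phenol-red-free medium). Combinations: inhibitor fixed with cisplatin 0.1–100 µM, or cisplatin fixed at 0.25 µM with inhibitor 0.25–4 µM. Three technical replicates, mean ± SD; two-tailed t-test.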
# HMC3 = test: Cytotoxicity against human HMC3 cells assessed as effect on cell viability at 0.1 to 100 uM incubated for 24 to 72 hrs by MTT assay; format: toxicity, cell-based; conditions: hmc3, 100 µM, dose lower 0.1 µM, time lower 24 hrs, dose upper 100 µM, time upper 72 hrs
# How it was run: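 HMC3 microglia in high-glucose DMEM/10% FBS, 37 °C 5% CO2, treated 0.1–100 µM for 24, 48 or 72 h; vehicle-treated controls. MTT 0.5 mg/mL, 4 h 37 °C, formazan dissolved in DMSO, read at 540 nm; viability as percent of control. Three independent experiments in triplicate, mean ± S.E.M., one-way ANOVA with Tukey.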
# [6] = molecular target: T1, ATP-dependent translocase ABCB1; test: Inhibition of P-gp in human HCT-15 cells assessed as increase in green fluorescence intensity at 0.1 to 10 uM incubated for 15 mins followed by incubation with EFFLUX-ID Green Detection Reagent and Hoeschst-33342 dye and measured after 30 mins by fluorescence analysis; format: cell-based; conditions: hct-15, 0.25 h, dose 0.1-10 µM; how it was run: as §2
# [7] = molecular target: T1, ATP-dependent translocase ABCB1; test: Inhibition of P-gp in human HCT-15 cells assessed as fold increase in green fluorescence intensity at 10 uM incubated for 15 mins followed by incubation with EFFLUX-ID Green Detection Reagent and Hoeschst-33342 dye and measured after 30 mins by fluorescence analysis relative to control; format: cell-based; conditions: hct-15, 0.25 h; how it was run: as §2
# HT-29 [8] = test: Coadjutant activity against multidrug resistance in human HT-29 cells assessed as potentiation of vincristine-induced cell growth inhibition at 4 uM incubated for 72 hrs in presence of 0.02 to 20 uM vincristine by SiR-DNA/CellTox Green Dye based fluorescence analysis; format: functional; how it was run: as §3
# U-87 MG [9] = test: Cytotoxicity against human U-87 MG cells assessed as inhibition of cell growth at 4 uM incubated for 72 hrs by SiR-DNA/CellTox Green Dye based fluorescence analysis; format: toxicity; conditions: u-87mg atcc; how it was run: as §1
# HuP-T3 = test: Coadjutant activity against multidrug resistance in human HuP-T3 cells assessed as potentiation of cisplatin-induced cell growth inhibition at 0.25 to 4 uM incubated for 72 hrs in presence of 0.25 uM cisplatin by SiR-DNA/CellTox Green Dye based fluorescence analysis; format: functional; conditions: dose 0.25-4 µM; how it was run: as §4
# SK-N-SH = test: Coadjutant activity against multidrug resistance in human SK-N-SH cells assessed as potentiation of etoposide-induced cell growth inhibition at 4 uM incubated for 72 hrs in presence of 0.04 to 40 uM etoposide by SiR-DNA/CellTox Green Dye based fluorescence analysis; format: functional; how it was run: as §3
# A704 = test: Coadjutant activity against multidrug resistance in human A704 cells assessed as potentiation of etoposide-induced cell growth inhibition at 4 uM incubated for 72 hrs in presence of 0.04 to 40 uM etoposide by SiR-DNA/CellTox Green Dye based fluorescence analysis; format: functional; how it was run: as §3
# HGC-27 = test: Coadjutant activity against multidrug resistance in human HGC-27 cells assessed as potentiation of vincristine-induced cell growth inhibition by measuring cell growth at 4 uM incubated for 72 hrs in presence of 0.02 to 20 uM vincristine by SiR-DNA/CellTox Green Dye based fluorescence analysis; format: functional; design: scale not given: the % may be the effect or the level left; how it was run: as §3
# MeWo [10] = test: Coadjutant activity against multidrug resistance in human MeWo cells assessed as potentiation of vincristine-induced cell growth inhibition at 4 uM incubated for 72 hrs in presence of 0.02 to 20 uM vincristine by SiR-DNA/CellTox Green Dye based fluorescence analysis; format: functional; how it was run: as §3
# SK-HEP1 = test: Coadjutant activity against multidrug resistance in human SK-HEP1 cells assessed as potentiation of cisplatin-induced cell growth inhibition at 4 uM incubated for 72 hrs in presence of 0.1 to 100 uM cisplatin by SiR-DNA/CellTox Green Dye based fluorescence analysis; format: functional; how it was run: as §4
# U-87 MG [11] = test: Coadjutant activity against multidrug resistance in human U-87 MG cells assessed as potentiation of vincristine-induced cell growth inhibition at 4 uM incubated for 72 hrs in presence of 0.02 to 20 uM vincristine by SiR-DNA/CellTox Green Dye based fluorescence analysis; format: functional; conditions: U-87MG ATCC; how it was run: as §3
# T1 sequence (P08183 whole entry): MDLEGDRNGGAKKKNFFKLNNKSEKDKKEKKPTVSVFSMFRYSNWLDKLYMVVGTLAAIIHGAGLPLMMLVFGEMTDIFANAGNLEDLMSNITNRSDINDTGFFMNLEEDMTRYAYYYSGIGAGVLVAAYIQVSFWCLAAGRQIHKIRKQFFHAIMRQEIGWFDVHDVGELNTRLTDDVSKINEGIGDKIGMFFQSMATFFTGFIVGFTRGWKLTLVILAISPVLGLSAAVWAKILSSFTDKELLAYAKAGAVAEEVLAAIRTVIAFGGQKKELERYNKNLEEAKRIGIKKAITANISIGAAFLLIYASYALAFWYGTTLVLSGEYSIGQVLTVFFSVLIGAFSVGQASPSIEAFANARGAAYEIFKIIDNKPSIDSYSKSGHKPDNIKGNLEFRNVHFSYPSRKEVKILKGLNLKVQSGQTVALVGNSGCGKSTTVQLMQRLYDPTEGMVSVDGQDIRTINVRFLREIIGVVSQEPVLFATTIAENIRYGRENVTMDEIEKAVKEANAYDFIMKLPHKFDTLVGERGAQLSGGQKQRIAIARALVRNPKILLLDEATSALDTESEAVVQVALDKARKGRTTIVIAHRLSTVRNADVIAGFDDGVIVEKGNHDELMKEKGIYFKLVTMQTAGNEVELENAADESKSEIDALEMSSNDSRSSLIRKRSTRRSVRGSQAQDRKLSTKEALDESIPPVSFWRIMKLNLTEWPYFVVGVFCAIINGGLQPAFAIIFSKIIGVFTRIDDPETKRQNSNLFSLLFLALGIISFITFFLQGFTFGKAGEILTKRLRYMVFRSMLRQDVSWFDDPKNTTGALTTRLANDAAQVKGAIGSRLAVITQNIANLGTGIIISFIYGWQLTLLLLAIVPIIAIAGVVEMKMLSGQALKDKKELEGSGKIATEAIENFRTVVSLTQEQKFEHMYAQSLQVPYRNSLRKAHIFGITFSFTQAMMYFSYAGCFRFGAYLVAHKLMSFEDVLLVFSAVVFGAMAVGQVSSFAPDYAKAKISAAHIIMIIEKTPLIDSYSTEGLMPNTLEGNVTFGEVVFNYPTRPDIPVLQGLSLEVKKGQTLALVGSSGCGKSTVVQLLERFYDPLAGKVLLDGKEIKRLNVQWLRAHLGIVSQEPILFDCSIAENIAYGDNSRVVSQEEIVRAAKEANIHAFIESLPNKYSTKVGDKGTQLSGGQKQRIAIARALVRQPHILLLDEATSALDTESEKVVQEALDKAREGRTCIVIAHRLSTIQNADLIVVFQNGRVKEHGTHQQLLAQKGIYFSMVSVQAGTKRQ
structure (smiles),measurement,setting,value
O=C(Nc1ccccc1)c1ccccc1OCc1nc2cc3cccnc3cc2nc1COc1ccccc1C(=O)Nc1ccccc1,Activity,MeWo [1],Non-Toxic
same,inhibition (INH),[2],Active
same,"inhibition at 72 h, 4 µM",[3],40%
same,Activity,A498,Active
same,Activity,U-87 MG [4],Active
same,Activity,HT-29 [5],inactive
same,Activity,HMC3,Non-Toxic
same,inhibition (INH),[6],Active
same,fold change (FC),[7],2
same,Activity,HT-29 [8],Active
same,Activity,U-87 MG [9],Non-Toxic
same,Activity,HuP-T3,inactive
same,Activity,SK-N-SH,Active
same,Activity,A704,Active
same,Activity,HGC-27,50%
same,Activity,MeWo [10],Active
same,Activity,SK-HEP1,inactive
same,Activity,U-87 MG [11],Active
